PMC6525002 (Cancer Management and Research, 2019)

Assays:
[1] = Phase Ib pharmacokinetics, single dose; format: in vivo, human
In short: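 Blood collected on Day 1 at 0.05 h before the first oral dose and 0.5, 1, 1.5, 2, 4, 6, 8, 10, 12 and 24 h after. Test compound quantified by LC-MS using multiple reaction monitoring, LLOQ 1 ng/mL. Cmax, AUC, CL, t1/2 and related parameters were derived from individual concentration-time profiles and summarised descriptively.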

[2] = Phase Ib pharmacokinetics, multi-dosing; format: in vivo, human
In short: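 Oral test compound, flat doses twice daily for 28 days. Plasma sampled before the first daily dose on Days 8, 9, 10, 22 and 29. On Day 15, sampling ran 0.05 h predose and 0.5, 1, 1.5, 2, 4, 6, 8, 10 and 12 h post-dose. Assay by LC-MS with multiple reaction monitoring, LLOQ 1 ng/mL. Parameters were calculated from individual concentration-time profiles.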

[3] = single dose 100 mg, N=2, mean ± SD
[4] = single dose 200 mg, N=3, mean ± SD
[5] = single dose 300 mg, N=3, mean ± SD
[6] = single dose 400 mg, N=15, mean ± SD
[7] = single dose 500 mg, N=12, mean ± SD
[8] = single dose 650 mg, N=6, mean ± SD
[9] = multi-dosing 100 mg twice daily, N=2
[10] = multi-dosing 100 mg twice daily, N=2, mean±SD
[11] = multi-dosing 200 mg twice daily, N=3, mean±SD
[12] = multi-dosing 300 mg twice daily, N=3, mean±SD
[13] = multi-dosing 400 mg twice daily, N=15, mean±SD
[14] = multi-dosing 500 mg twice daily, N=12, mean±SD
[15] = multi-dosing 650 mg twice daily, N=6, mean±SD

For simotinib, the bioavailability ([1]; orally administered) was “good bioavailability”, the Tmax ([1]; single dose 100 mg, N=2) was 1.8 (1.5–2.0) h and the AUC0-last [1, 3] was 405.6 ± 94.8 ng·h/mL. For the same substance, the “AUC0-∞” value [1, 3] was 466.2 ± 129.9 ng·h/mL, the CL [1, 3] was 223.1 ± 62.2 L/h and the Cmax [1, 3] was 56.5 ± 18.2 ng/mL. The T1/2 [1, 3] was 5.3 ± 0.3 h, the Vd [1, 3] was 1,704.0±385.8 L and the Tmax ([1]; single dose 200 mg, N=3) was 2.0 (2.0–2.0) h. The AUC0-last [1, 4] was 2,339.6±479.9 ng•hr/mL, the “AUC0-∞” value [1, 4] was 2,955.0±564.0 ng•hr/mL and the CL [1, 4] was 68.9 ± 13.2 L/h. The Cmax [1, 4] was 333.0 ± 35.4 ng/mL, the T1/2 [1, 4] was 12.2 ± 3.5 h and the Vd [1, 4] was 1,250.1±579.7 L. The Tmax ([1]; single dose 300 mg, N=3) was 1.5 (1.5–2.0) h, the AUC0-last [1, 5] was 2,814.0±764.5 ng•hr/mL and the “AUC0-∞” value [1, 5] was 3,243.8±776.1 ng•hr/mL. The CL [1, 5] was 95.2 ± 22.8 L/h, the Cmax [1, 5] was 552.5 ± 388.2 ng/mL and the T1/2 [1, 5] was 9.2 ± 1.0 h. The Vd [1, 5] was 1,286.1±438.6 L, the Tmax ([1]; single dose 400 mg, N=15) was 2.0 (1.0–8.0) h and the AUC0-last [1, 6] was 3,581.9±1,868.5 ng•hr/mL. For the same substance, the “AUC0-∞” value [1, 6] was 4,962.1±3,141.7 ng•hr/mL, the CL [1, 6] was 127.4 ± 117.6 L/h and the Cmax [1, 6] was 566.4 ± 372.0 ng/mL. The T1/2 [1, 6] was 13.3 ± 6.3 h, the Vd [1, 6] was 2,097.2±1,506.8 L and the Tmax ([1]; single dose 500 mg, N=12) was 1.8 (0.5–4.0) h. For the same substance, the AUC0-last [1, 7] was 3,791.0±2,741.1 ng•hr/mL, the “AUC0-∞” value [1, 7] was 6,483.8±5,008.4 ng•hr/mL and the CL [1, 7] was 200.5 ± 300.1 L/h. The Cmax [1, 7] was 514.5 ± 316.4 ng/mL, the T1/2 [1, 7] was 28.0 ± 33.8 h and the Vd [1, 7] was 7,166.6±12,246.1 L. The Tmax ([1]; single dose 650 mg, N=6) was 2.0 (1.0–6.0) h, the AUC0-last [1, 8] was 4,652.1±3,442.1 ng•hr/mL and the “AUC0-∞” value [1, 8] was 7,648.4±3,028.7 ng•hr/mL. It also gave a CL [1, 8] of 97.7 ± 39.2 L/h, a Cmax [1, 8] of 828.5 ± 849.0 ng/mL and a T1/2 [1, 8] of 29.7 ± 32.2 h. For the same substance, the Vd [1, 8] was 3,873.8±3,378.1 L, the “time to Cmax, range over doses” value ([1]; single dose, all doses) was 1.5 to 2.0 h and the “T1/2, range over doses” value ([2]; 200–650 mg doses) was 8 to 13 h. For the same substance, the “AUC0-∞” value [2, 9] was 956.9 ng·h/mL, the CL [2, 9] was 148.5 L/h and the T1/2 [2, 9] was 6.2 h. For the same substance, the Tmax [2, 9] was 1.0(0–2.0) h, the Vd [2, 9] was 1323.3 L and the AUC0-last [2, 10] was 920.4 ± 349.2 ng·h/mL. For the same substance, the Cavg [2, 10] was 76.7 ± 29.1 ng/mL, the Cmax [2, 10] was 130.3 ± 70.3 ng/mL and the Cmin [2, 10] was 54.5 ± 32.1 ng/mL. The Tmax ([2]; multi-dosing 200 mg twice daily, N=3) was 4.0 (2.0–4.0) h, the AUC0-last [2, 11] was 3,940.9±2,689.0 ng•hr/mL and the “AUC0-∞” value [2, 11] was 6,571.6±3,241.2 ng•hr/mL. For the same substance, the CL [2, 11] was 66.1 ± 45.1 L/h, the Cavg [2, 11] was 328.4 ± 224.1 ng/mL and the Cmax [2, 11] was 447.0 ± 258.8 ng/mL. The Cmin [2, 11] was 207.0 ± 152.7 ng/mL, the T1/2 [2, 11] was 9.6 ± 4.2 h and the Vd [2, 11] was 1,050.0±1,020.6 L. The Tmax ([2]; multi-dosing 300 mg twice daily, N=3) was 1.5 (1.0–2.0) h, the AUC0-last [2, 12] was 6,013.9±3,058.1 ng•hr/mL and the “AUC0-∞” value [2, 12] was 9,728.6±1,648.2 ng•hr/mL. The CL [2, 12] was 57.3 ± 29.1 L/h, the Cavg [2, 12] was 501.2 ± 254.8 ng/mL and the Cmax [2, 12] was 1,519.0±1,132.8 ng/mL. For the same substance, the Cmin [2, 12] was 288.0 ± 117.4 ng/mL, the T1/2 [2, 12] was 10.4 ± 7.8 h and the Vd [2, 12] was 1,019.6±1,077.5 L. The Tmax ([2]; multi-dosing 400 mg twice daily, N=15) was 2.0 (0–8.0) h, the AUC0-last [2, 13] was 5,245.7±2,194.4 ng•hr/mL and the “AUC0-∞” value [2, 13] was 10,577.7±5,867.6 ng•hr/mL. The CL [2, 13] was 99.5 ± 70.4 L/h, the Cavg [2, 13] was 437.1 ± 182.9 ng/mL and the Cmax [2, 13] was 767.9 ± 338.1 ng/mL. The Cmin [2, 13] was 251.6 ± 127.0 ng/mL, the T1/2 [2, 13] was 13.0 ± 11.8 h and the Vd [2, 13] was 2,000.6±3,169.6 L. The Tmax ([2]; multi-dosing 500 mg twice daily, N=12) was 1.8 (1.0–6.0) h, the AUC0-last [2, 14] was 7,819.8±1,942.3 ng•hr/mL and the “AUC0-∞” value [2, 14] was 12,780.6±3,894.7 ng•hr/mL. The CL [2, 14] was 67.7 ± 17.2 L/h, the Cavg [2, 14] was 651.6 ± 161.9 ng/mL and the Cmax [2, 14] was 1,396.0±534.8 ng/mL. For the same substance, the Cmin [2, 14] was 378.3 ± 132.0 ng/mL, the T1/2 [2, 14] was 8.4 ± 2.8 h and the Vd [2, 14] was 811.3 ± 326.9 L. The Tmax ([2]; multi-dosing 650 mg twice daily, N=6) was 2.0 (1.5–8) h, the AUC0-last [2, 15] was 4,615.7±1,599.7 ng•hr/mL and the “AUC0-∞” value [2, 15] was 8,193.3±3,211.2 ng•hr/mL. For the same substance, the CL [2, 15] was 156.3 ± 55.6 L/h, the Cavg [2, 15] was 384.6 ± 133.3 ng/mL and the Cmax [2, 15] was 650.8 ± 234.7 ng/mL. For the same substance, the Cmin [2, 15] was 214.3 ± 84.8 ng/mL, the T1/2 [2, 15] was 9.2 ± 1.9 h and the Vd [2, 15] was 2,021.8±635.7 L. For the same substance, the “time to maximum concentration, range over doses” value ([2]; multiple dosing, 300, 400, 500, and 650 mg doses) was 1.5 to 2.0 h.
